Measurements published in ChEMBL document CHEMBL4118218, “Elucidating the inhibition of peptidoglycan biosynthesis in Staphylococcus aureus by albocycline, a macrolactone isolated from Streptomyces maizeus” (Bioorg Med Chem, 2018).
In brackets after ≈: the same amount, converted by molar mass. Activity calls are given as the source filed them. No cut-off for these calls is given here.

Assays:
Staphylococcus aureus [1] = assay: Antibacterial activity against vancomycin-resistant Staphylococcus aureus isolate 1 after 16 hrs by broth micro dilution method; type: functional; conditions: isolate 1, 16 h
How it was run: (§1)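 Mueller-Hinton broth microdilution. Bacteria were grown overnight at 37 °C with shaking, diluted 1:100 and grown to mid-exponential phase. About 3 × 10^5 CFU per well went into MH with test compound (0–256 μg/mL) in DMSO vehicle. Plates were incubated at 37 °C for 16 h. MIC was the lowest concentration without growth visible by eye; three independent assays.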

Staphylococcus aureus [2] = assay: Antibacterial activity against methicillin-sensitive Staphylococcus aureus UAMS-1 after 16 hrs by broth micro dilution method; type: functional; conditions: UAMS-1, 16 h; how it was run: as §1
[3] = system: UDP-N-acetylglucosamine 1-carboxyvinyltransferase 2 (Staphylococcus aureus); assay: Inhibition of GST-tagged Staphylococcus aureus MurZ expressed in Escherichia coli BL21(DE3) cells preincubated with PEP and enzyme for 10 mins followed by UDP-GlcNAc addition measured after 3 hrs by HPLC analysis
[4] = biological target: T1, UDP-N-acetylglucosamine 1-carboxyvinyltransferase 1 (Staphylococcus aureus subsp. aureus N315) (UniProt P84058); assay: Inhibition of GST-tagged Staphylococcus aureus MurA expressed in Escherichia coli BL21(DE3) cells assessed as reduction in EP-UDP-GlcNAc production at 650 uM preincubated with UDP-GlcNAc and enzyme for 10 mins followed by PEP addition measured after 3 hrs by HPLC analysis
T1 sequence (whole entry): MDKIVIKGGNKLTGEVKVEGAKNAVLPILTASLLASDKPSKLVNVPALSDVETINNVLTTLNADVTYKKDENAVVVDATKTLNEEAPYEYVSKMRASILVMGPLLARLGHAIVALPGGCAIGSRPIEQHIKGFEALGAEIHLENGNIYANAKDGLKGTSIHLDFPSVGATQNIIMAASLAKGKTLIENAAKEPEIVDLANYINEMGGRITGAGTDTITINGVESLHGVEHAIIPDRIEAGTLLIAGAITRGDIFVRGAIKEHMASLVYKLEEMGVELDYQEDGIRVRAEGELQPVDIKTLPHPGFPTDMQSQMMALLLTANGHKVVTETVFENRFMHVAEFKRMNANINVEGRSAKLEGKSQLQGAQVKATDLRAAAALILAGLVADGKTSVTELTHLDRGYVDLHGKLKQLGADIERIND
How it was run: (§2)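 Tag-cleaved S. aureus MurA, 1.0 μg. Preincubated 10 min on ice with 650 μM compound plus 400 μM PEP or 400 μM UDP-GlcNAc. Reaction started with 600 μM of the other substrate, then run 3 h at room temperature in triple replicates. UDP-GlcNAc and EP-UDP-GlcNAc separated by anion-exchange HPLC.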

Staphylococcus aureus [5] = assay: Antibacterial activity against methicillin-resistant Staphylococcus aureus LAC JE2 after 16 hrs by broth micro dilution method; type: functional; conditions: LAC JE2, 16 h; how it was run: as §1
[6] = biological target: T2, UDP-N-acetylglucosamine 1-carboxyvinyltransferase 1 (Staphylococcus aureus subsp. aureus N315, UniProt P84058); assay: Inhibition of Staphylococcus aureus MurA assessed as reduction in [3H]GlcNAc uptake
T2 sequence (P84058 whole entry): T1 sequence (whole entry)

[7] = biological target: T2, UDP-N-acetylglucosamine 1-carboxyvinyltransferase 1; assay: Inhibition of GST-tagged Staphylococcus aureus MurA expressed in Escherichia coli BL21(DE3) cells preincubated with PEP and enzyme for 10 mins followed by UDP-GlcNAc addition measured after 3 hrs by HPLC analysis
How it was run: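 Purified S. aureus MurA (GST tag cleaved off by PreScission protease, 350 nM) was preincubated 10 min with 300 μM PEP and albocycline (0–5000 μM) in 50 mM Tris, 2 mM KCl at 25 °C, in triplicate. UDP-GlcNAc was then added and the reaction run 3 h at room temperature. UDP-GlcNAc and EP-UDP-GlcNAc were separated by MonoQ anion-exchange HPLC with an ammonium bicarbonate gradient. Percent inhibition came from relative peak areas, and IC50 from a nonlinear dose-response fit.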

Staphylococcus aureus [8] = assay: Antibacterial activity against vancomycin-resistant Staphylococcus aureus isolate 10 after 16 hrs by broth micro dilution method; type: functional; conditions: isolate 10, 16 h; how it was run: as §1
Staphylococcus aureus [9] = assay: Antibacterial activity against Staphylococcus aureus ATCC 25923 after 16 hrs by broth micro dilution method; type: functional; conditions: ATCC 25923, 16 h; how it was run: as §1
[10] = biological target: UDP-N-acetylglucosamine 1-carboxyvinyltransferase (Escherichia coli K-12) (UniProt P0A749); assay: Inhibition of GST-tagged Escherichia coli MurA expressed in Escherichia coli BL21(DE3) cells preincubated with PEP and enzyme for 10 mins followed by UDP-GlcNAc addition measured after 3 hrs by HPLC analysis
How it was run: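 GST-tagged enzyme, GST removed by PreScission protease after glutathione affinity capture. Conditions: 50 mM Tris, 2 mM KCl, room temperature (25 °C), in triplicate. Enzyme preincubated 10 min with PEP and compound, then UDP-GlcNAc added. Substrate and product separated by MonoQ anion-exchange HPLC with an ammonium bicarbonate gradient. Percent inhibition taken from UDP-GlcNAc/EP-UDP-GlcNAc peak areas.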

HepG2 = assay: Cytotoxicity against human HepG2 cells at <= 64 ug/ml by MTT assay; type: cell-based
How it was run: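 HepG2 human hepatocellular carcinoma cells; colorimetric MTT cell proliferation assay; compound tested at final concentrations up to 64 μg/mL.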

[11] = biological target: T1, UDP-N-acetylglucosamine 1-carboxyvinyltransferase 1 (Staphylococcus aureus subsp. aureus N315); assay: Inhibition of GST-tagged Staphylococcus aureus MurA expressed in Escherichia coli BL21(DE3) cells assessed as reduction in EP-UDP-GlcNAc production at 650 uM preincubated with PEP and enzyme for 10 mins followed by UDP-GlcNAc addition measured after 3 hrs by HPLC analysis; how it was run: as §2
Escherichia coli = assay: Antibacterial activity against Escherichia coli RFM795 harboring lptD gene mutant after 16 hrs by broth micro dilution method; type: functional; conditions: RFM795, 16 h; how it was run: as §1
Staphylococcus aureus [12] = assay: Antibacterial activity against vancomycin-intermediate Staphylococcus aureus Mu50 after 16 hrs by broth micro dilution method; type: functional; conditions: Mu50, 16 h; how it was run: as §1
Staphylococcus aureus [13] = assay: Antibacterial activity against methicillin-resistant Staphylococcus aureus; type: functional; how it was run: as §1

Sequence of UDP-N-acetylglucosamine 1-carboxyvinyltransferase (Escherichia coli K-12) (P0A749 whole entry): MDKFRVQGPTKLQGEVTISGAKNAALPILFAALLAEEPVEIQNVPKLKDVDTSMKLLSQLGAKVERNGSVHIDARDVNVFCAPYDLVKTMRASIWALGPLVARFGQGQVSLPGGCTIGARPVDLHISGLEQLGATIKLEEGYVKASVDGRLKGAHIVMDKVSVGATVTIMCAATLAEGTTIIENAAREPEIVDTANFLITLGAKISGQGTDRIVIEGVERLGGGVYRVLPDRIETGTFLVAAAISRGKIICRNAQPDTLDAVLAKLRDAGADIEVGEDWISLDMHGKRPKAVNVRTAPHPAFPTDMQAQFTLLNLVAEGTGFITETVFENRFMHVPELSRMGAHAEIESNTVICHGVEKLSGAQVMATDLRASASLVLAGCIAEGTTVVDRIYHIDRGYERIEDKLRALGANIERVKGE

SMILES | MIC (Staphylococcus aureus [1]) [µg/mL] | MIC (Staphylococcus aureus [2]) [µg/mL] | inhibition [3] | inhibition [4] | MIC (Staphylococcus aureus [5]) [µg/mL] | IC50 [6] [µM] | IC50 [7] [µM] | MIC (Staphylococcus aureus [8]) [µg/mL] | MIC (Staphylococcus aureus [9]) [µg/mL] | inhibition [10] | Activity (HepG2) | inhibition [11] | MIC (Escherichia coli) [µg/mL] | MIC (Staphylococcus aureus [12]) [µg/mL] | MIC (Staphylococcus aureus [13]) [µg/mL]
CO[C@H]1/C=C/[C@@](C)(O)/C=C/C(=O)O[C@H](C)[C@@H](C)CC/C=C/1C | 4 (≈ 13 µM) | 0.5 (≈ 1.62 µM) | inactive | inactive | 2 (≈ 6.48 µM) | 112 | 480 | 1 (≈ 3.24 µM) | 1 (≈ 3.24 µM) | inactive | Non-Toxic | Active | > 256 | 2 (≈ 6.48 µM) | 0.5 to 1 (≈ 1.62 to 3.24 µM)
C[C@@H]1O[C@@H]1P(=O)(O)O [FOSFOMYCIN] | – | – | – | – | – | – | – | – | 32 (≈ 232 µM) | – | – | – | 1 (≈ 7.24 µM) | – | –
CN[C@H](CC(C)C)C(=O)N[C@H]1C(=O)N[C@@H](CC(N)=O)C(=O)N[C@H]2C(=O)N[C@H]3C(=O)N[C@H](C(=O)N[C@H](C(=O)O)c4cc(O)cc(O)c4-c4cc3ccc4O)[C@H](O)c3ccc(c(Cl)c3)Oc3cc2cc(c3O[C@@H]2O[C@H](CO)[C@@H](O)[C@H](O)[C@H]2O[C@H]2C[C@](C)(N)[C@H](O)[C@H](C)O2)Oc2ccc(cc2Cl)[C@H]1O [VANCOMYCIN] | > 64 | – | – | – | – | – | – | > 64 | – | – | – | – | – | – | –
